tested on: HeLa; assay: Cytostatic activity against human HeLa cells assessed as inhibition of cell proliferation after 72 hrs by MTT assay; type: functional, cell-based; details: not given
Summary of the method: (§1)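 Monolayer cells grown in DMEM with 10% FBS were seeded on day 0 at 3000–6000 cells/well, set by each line's doubling time. Agents were added the next step in five 10-fold dilutions (0.01–100) for 72 h, with DMSO ≤0.1% and a solvent control. MTT absorbance was converted to percentage growth versus untreated wells on the same plate. Where all PGs exceeded 50, the top concentration was reported as ">". ANOVA/Tukey, p<0.05.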

| IC50 | Structure (SMILES) |
| --- | --- |
| > 100 µM | Nc1ncn(CCC2(N)OC(=O)C(OCc3ccccc3)=C2OCc2ccccc2)c(=O)n1 (racemic) |
| > 100 µM | Nc1ccn(C[C@H](O)[C@H]2OC(=O)C(OCc3ccccc3)=C2OCc2ccccc2)c(=O)n1 |

tested on: MIA PaCa-2; assay: Cytostatic activity against human MIAPaCa2 cells assessed as inhibition of cell proliferation after 72 hrs by MTT assay; type: functional, cell-based; details: MIA PaCa-2, 72 h; summary of the method: as §1

| IC50 | Structure (SMILES) |
| --- | --- |
| > 100 µM | Nc1ncn(CCC2(N)OC(=O)C(OCc3ccccc3)=C2OCc2ccccc2)c(=O)n1 (racemic) |
| > 100 µM | Nc1ccn(C[C@H](O)[C@H]2OC(=O)C(OCc3ccccc3)=C2OCc2ccccc2)c(=O)n1 |

tested on: HepG2; assay: Cytostatic activity against human HepG2 cells assessed as inhibition of cell proliferation after 72 hrs by MTT assay; type: functional, cell-based; details: HepG2, 72 h; summary of the method: as §1

| IC50 | Structure (SMILES) |
| --- | --- |
| > 100 µM | Nc1ncn(CCC2(N)OC(=O)C(OCc3ccccc3)=C2OCc2ccccc2)c(=O)n1 (racemic) |
| 44.3 µM | Nc1ccn(C[C@H](O)[C@H]2OC(=O)C(OCc3ccccc3)=C2OCc2ccccc2)c(=O)n1 |

tested on: WI-38; assay: Cytotoxicity against human WI38 cells assessed as inhibition of cell proliferation after 72 hrs by MTT assay; type: cell-based; details: WI-38, 72 h; summary of the method: as §1

| Structure (SMILES) | IC50 |
| --- | --- |
| Nc1ncn(CCC2(N)OC(=O)C(OCc3ccccc3)=C2OCc2ccccc2)c(=O)n1 (racemic) | > 100 µM |
| Nc1ccn(C[C@H](O)[C@H]2OC(=O)C(OCc3ccccc3)=C2OCc2ccccc2)c(=O)n1 | 53.9 µM |

tested on: SW-620; assay: Cytostatic activity against human SW620 cells assessed as inhibition of cell proliferation after 72 hrs by MTT assay; type: functional, cell-based; details: SW-620, 72 h; summary of the method: as §1

| IC50 | Structure (SMILES) |
| --- | --- |
| > 100 µM | Nc1ncn(CCC2(N)OC(=O)C(OCc3ccccc3)=C2OCc2ccccc2)c(=O)n1 (racemic) |
| > 100 µM | Nc1ccn(C[C@H](O)[C@H]2OC(=O)C(OCc3ccccc3)=C2OCc2ccccc2)c(=O)n1 |

tested on: MCF7; assay: Cytostatic activity against human MCF7 cells assessed as inhibition of cell proliferation after 72 hrs by MTT assay; type: functional, cell-based; details: MCF7, 72 h; summary of the method: as §1

| IC50 | Structure (SMILES) |
| --- | --- |
| > 100 µM | Nc1ncn(CCC2(N)OC(=O)C(OCc3ccccc3)=C2OCc2ccccc2)c(=O)n1 (racemic) |
| 7.34 µM | Nc1ccn(C[C@H](O)[C@H]2OC(=O)C(OCc3ccccc3)=C2OCc2ccccc2)c(=O)n1 |

From ChEMBL document CHEMBL1795205, “The new 5- or 6-azapyrimidine and cyanuric acid derivatives of l-ascorbic acid bearing the free C-5 hydroxy or C-4 amino group at the ethylenic spacer: CD-spectral absolute configuration determination and biological activity evaluations” (Eur J Med Chem, 2011)
